# Measurements taken from ChEMBL document CHEMBL5058577, “EUbOPEN Chemogenomics Library 2 (Multiplex)” (2022).
# System: HEK-293T
# Assay: Multiplex assay against HEK293T
# Type: toxicity, cell-based
# Conditions: human
# Procedure, shortened: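 Live cells were stained at seeding with Hoechst33342, BioTracker Green Microtubule Cytoskeleton Dye, MitoTracker Red and Annexin V Alexa Fluor 680, then imaged on a CQ1 microscope at 37°C and 5% CO2 after compound addition. CellPathfinder machine-learning gating split cells into Hoechst high-intensity objects or normal cells. Normal cells were split into healthy, pyknosed or fragmented nuclei, and pyknosed cells into mitotic or apoptotic. Tubulin, mitochondrial-mass and membrane-permeability phenotypes are per cents of healthy-nucleus cells.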
# [1] = 12 h, 1 µM, compound concentration 1 uM, replicate 1
# [2] = 12 h, 1 µM, compound concentration 1 uM, replicate 2
# [3] = 12 h, 10 µM, compound concentration 10 uM, replicate 1
# [4] = 12 h, 10 µM, compound concentration 10 uM, replicate 2
# [5] = 24 h, 1 µM, compound concentration 1 uM, replicate 1
# [6] = 24 h, 1 µM, compound concentration 1 uM, replicate 2
# [7] = 24 h, 10 µM, compound concentration 10 uM, replicate 1
# [8] = 24 h, 10 µM, compound concentration 10 uM, replicate 2
# [9] = 48 h, 1 µM, compound concentration 1 uM, replicate 1
# [10] = 48 h, 1 µM, compound concentration 1 uM, replicate 2
# [11] = 48 h, 10 µM, compound concentration 10 uM, replicate 1
# [12] = 48 h, 10 µM, compound concentration 10 uM, replicate 2
structure (smiles),measurement,setting,value
CCn1c(-c2nc3cc(C(=O)N4CCCC(N)C4)ccc3n2C)cc2ccccc21.Cl (configuration not stated),Population Apoptotic (%),[1],54%
same,Population Fragmented Nuclei (%),[1],9%
same,Population Healthy Nuclei (%),[1],77%
same,Population Hoechst High Intensity Objects (%),[1],7%
same,Population Membrane Permeable-Phenotype (%),[1],0%
same,Population Mitochondria Different-Phenotype (%),[1],52%
same,Population Mitotic Cells (%),[1],45%
same,Population Normal (%),[1],92%
same,Population Pyknosed Nuclei (%),[1],13%
same,Population Tubulin-Different-Phenotype (%),[1],33%
same,Total Cell Count,[1],351
same,Population Apoptotic (%),[2],47%
same,Population Fragmented Nuclei (%),[2],5%
same,Population Healthy Nuclei (%),[2],81%
same,Population Hoechst High Intensity Objects (%),[2],6%
same,Population Mitochondria Different-Phenotype (%),[2],69%
same,Population Mitotic Cells (%),[2],52%
same,Population Normal (%),[2],93%
same,Population Tubulin-Different-Phenotype (%),[2],20%
same,Total Cell Count,[2],312
same,Population Apoptotic (%),[3],53%
same,Population Fragmented Nuclei (%),[3],8%
same,Population Healthy Nuclei (%),[3],74%
same,Population Hoechst High Intensity Objects (%),[3],11%
same,Population Membrane Permeable-Phenotype (%),[3],0%
same,Population Mitochondria Different-Phenotype (%),[3],85%
same,Population Mitotic Cells (%),[3],46%
same,Population Normal (%),[3],88%
same,Population Pyknosed Nuclei (%),[3],17%
same,Population Tubulin-Different-Phenotype (%),[3],75%
same,Total Cell Count,[3],406
same,Population Fragmented Nuclei (%),[4],6%
same,Population Healthy Nuclei (%),[4],78%
same,Population Hoechst High Intensity Objects (%),[4],8%
same,Population Normal (%),[4],91%
same,Population Pyknosed Nuclei (%),[4],15%
same,Population Tubulin-Different-Phenotype (%),[4],64%
same,Total Cell Count,[4],398
same,Population Apoptotic (%),[5],35%
same,Population Fragmented Nuclei (%),[5],9%
same,Population Healthy Nuclei (%),[5],80%
same,Population Hoechst High Intensity Objects (%),[5],6%
same,Population Membrane Permeable-Phenotype (%),[5],0%
same,Population Mitochondria Different-Phenotype (%),[5],37%
same,Population Mitotic Cells (%),[5],64%
same,Population Normal (%),[5],93%
same,Population Pyknosed Nuclei (%),[5],10%
same,Population Tubulin-Different-Phenotype (%),[5],22%
same,Total Cell Count,[5],459
same,Population Apoptotic (%),[6],39%
same,Population Healthy Nuclei (%),[6],79%
same,Population Hoechst High Intensity Objects (%),[6],4%
same,Population Mitochondria Different-Phenotype (%),[6],49%
same,Population Mitotic Cells (%),[6],60%
same,Population Normal (%),[6],95%
same,Population Pyknosed Nuclei (%),[6],11%
same,Population Tubulin-Different-Phenotype (%),[6],14%
same,Total Cell Count,[6],383
same,Population Apoptotic (%),[7],51%
same,Population Fragmented Nuclei (%),[7],11%
same,Population Healthy Nuclei (%),[7],70%
same,Population Hoechst High Intensity Objects (%),[7],12%
same,Population Membrane Permeable-Phenotype (%),[7],1%
same,Population Mitochondria Different-Phenotype (%),[7],72%
same,Population Mitotic Cells (%),[7],48%
same,Population Normal (%),[7],87%
same,Population Pyknosed Nuclei (%),[7],18%
same,Population Tubulin-Different-Phenotype (%),[7],64%
same,Total Cell Count,[7],449
same,Population Apoptotic (%),[8],40%
same,Population Fragmented Nuclei (%),[8],8%
same,Population Healthy Nuclei (%),[8],78%
same,Population Hoechst High Intensity Objects (%),[8],9%
same,Population Membrane Permeable-Phenotype (%),[8],0%
same,Population Mitochondria Different-Phenotype (%),[8],83%
same,Population Mitotic Cells (%),[8],59%
same,Population Normal (%),[8],90%
same,Population Pyknosed Nuclei (%),[8],13%
same,Population Tubulin-Different-Phenotype (%),[8],58%
same,Total Cell Count,[8],471
same,Population Apoptotic (%),[9],20%
same,Population Fragmented Nuclei (%),[9],12%
same,Population Healthy Nuclei (%),[9],79%
same,Population Hoechst High Intensity Objects (%),[9],5%
same,Population Membrane Permeable-Phenotype (%),[9],1%
same,Population Mitochondria Different-Phenotype (%),[9],28%
same,Population Mitotic Cells (%),[9],79%
same,Population Normal (%),[9],94%
same,Population Pyknosed Nuclei (%),[9],8%
same,Population Tubulin-Different-Phenotype (%),[9],17%
same,Total Cell Count,[9],771
same,Population Apoptotic (%),[10],14%
same,Population Fragmented Nuclei (%),[10],13%
same,Population Healthy Nuclei (%),[10],81%
same,Population Hoechst High Intensity Objects (%),[10],4%
same,Population Membrane Permeable-Phenotype (%),[10],0%
same,Population Mitochondria Different-Phenotype (%),[10],30%
same,Population Mitotic Cells (%),[10],85%
same,Population Normal (%),[10],95%
same,Population Pyknosed Nuclei (%),[10],5%
same,Population Tubulin-Different-Phenotype (%),[10],11%
same,Total Cell Count,[10],640
same,Population Apoptotic (%),[11],50%
same,Population Fragmented Nuclei (%),[11],14%
same,Population Healthy Nuclei (%),[11],73%
same,Population Hoechst High Intensity Objects (%),[11],15%
same,Population Membrane Permeable-Phenotype (%),[11],0%
same,Population Mitochondria Different-Phenotype (%),[11],65%
same,Population Mitotic Cells (%),[11],49%
same,Population Normal (%),[11],84%
same,Population Pyknosed Nuclei (%),[11],12%
same,Population Tubulin-Different-Phenotype (%),[11],63%
same,Total Cell Count,[11],605
same,Population Apoptotic (%),[12],52%
same,Population Fragmented Nuclei (%),[12],10%
same,Population Healthy Nuclei (%),[12],79%
same,Population Hoechst High Intensity Objects (%),[12],8%
same,Population Mitochondria Different-Phenotype (%),[12],71%
same,Population Mitotic Cells (%),[12],47%
same,Population Normal (%),[12],91%
same,Population Pyknosed Nuclei (%),[12],9%
same,Total Cell Count,[12],613
